For one data set, the system named is NCI-H460. Nature of the data set: Antiproliferative activity against human NCI-H460 cells after 72 hrs by CellTiter 96 aqueous nonradioactive cell proliferation assay. Format: functional, cell-based. As to conditions: NCI-H460, 72 h; call rule not given here. The gist of the method:
(§1)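 Antiproliferation in cultured tumour cells, at least 3 replicate wells per concentration per experiment. NCI-H460 came from ATCC. M14, NCI/ADR-RES, OVCAR-4, HCT-15, ACHN and SF-295 came from the National Cancer Institute. IC50 reported from single experiments where no SD is given.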

Data set [1] is described as follows: Drug uptake in tumor of human LOXIMVI cells xenografted in Crl:NU(NCr)-Foxn1 nu mouse at 40 mg/kg, ip measured at 3 hrs post injection by LC-MS analysis. The following applies: in vivo. The format is ADME, organism-based, Neoplasm. The gist of the method:
(§2)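 Male Nu/Nu mice, some bearing NCI-H460 or LOX-IMVI xenografts, given a single ip dose at 3 mL/kg. Organic vehicle components were dissolved first, with the aqueous part added gradually. Mice were euthanized at 1 h or 3 h. Cardiac blood was taken into NaEDTA/NaF plasma separator tubes. Quantification used loratadine internal standard against a spiked blank-plasma curve. Tumours were run as duplicate ~200 mg samples homogenized in 3% SDS and extracted twice with ethyl acetate, assuming 1 g tissue = 1 mL.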
A general note: A xenograft is tissue or cells of one species grown in another, often human tumour cells in immunodeficient mice.

A further data set deals with M14. Nature of the data set: Antiproliferative activity against human M14 cells after 72 hrs by CellTiter 96 aqueous nonradioactive cell proliferation assay. Format: functional, cell-based. As to conditions: M14, 72 h. The gist of the method:
as §1

The next data set has as its system SF-295. In words: Antiproliferative activity against taxane-resistant human SF295 cells after 72 hrs by CellTiter 96 aqueous nonradioactive cell proliferation assay. As to conditions: SF-295, 72 h. The format is functional, cell-based. The gist of the method:
as §1

In a further data set the test system is EKVX. Nature of the data set: Antiproliferative activity against taxane-resistant human EKVX cells after 72 hrs by CellTiter 96 aqueous nonradioactive cell proliferation assay. Format: functional, cell-based.
For another data set, the system named is UO-31. Nature of the data set: Antiproliferative activity against taxane-resistant human UO31 cells after 72 hrs by CellTiter 96 aqueous nonradioactive cell proliferation assay. The format is functional, cell-based. As to conditions: UO-31, 72 h.
The test system of the next data set is NCI/ADR-RES. Nature of the data set: Antiproliferative activity against taxane-resistant human NCI/ADR-RES cells after 72 hrs by CellTiter 96 aqueous nonradioactive cell proliferation assay. The format is functional, cell-based. The method, boiled down: as §1
In the next data set the test system is HCT-15. In words: Antiproliferative activity against taxane-resistant human HCT15 cells after 72 hrs by CellTiter 96 aqueous nonradioactive cell proliferation assay. As to conditions: HCT-15, 72 h. Format: functional, cell-based. The method, boiled down: as §1
The next data set has as its system OVCAR-4. In words: Antiproliferative activity against taxane-resistant human OVCAR4 cells after 72 hrs by CellTiter 96 aqueous nonradioactive cell proliferation assay. Format: functional, cell-based. As to conditions: OVCAR-4, 72 h. The method, boiled down: as §1
For the next data set, the system named is ACHN. In words: Antiproliferative activity against taxane-resistant human ACHN cells after 72 hrs by CellTiter 96 aqueous nonradioactive cell proliferation assay. Format: functional, cell-based. The gist of the method: as §1
The nature of data set [2]: Ratio of plasma concentration in Crl:NU(NCr)-Foxn1 nu mouse at 40 mg/kg, ip injected via vehicle consisting 40.5% propylene glycol, 2.7% tween-20, 31.5% PEG400, 15.3% ethanol and 10% water measured at 30 mins post injection to IC50 for human NCI-H460 cells. Format: ADME, organism-based. The following applies: in vivo, 0.5 h.
A short description of data set [3]: Ratio of plasma concentration in Crl:NU(NCr)-Foxn1 nu mouse at 40 mg/kg, ip injected via vehicle consisting 40.5% propylene glycol, 2.7% tween-20, 31.5% PEG400, 15.3% ethanol and 10% water measured at 1 hr post injection to IC50 for human NCI-H460 cells. Format: ADME, organism-based. As to conditions: in vivo.
The nature of data set [4]: Plasma concentration in Crl:NU(NCr)-Foxn1 nu mouse at 40 mg/kg, ip injected via vehicle consisting 40% propylene glycol, 20% tween-20, 20% PEG400, 20% ethanol […] by LC-MS analysis. As to conditions: in vivo. Format: ADME, organism-based. The method, boiled down: as §2
Data set [5] can be described thus: Plasma concentration in Crl:NU(NCr)-Foxn1 nu mouse at 40 mg/kg, ip injected via vehicle consisting 25% propylene glycol, 20% tween-20, 20% PEG400, 20% ethanol by LC-MS analysis. Format: ADME, organism-based. As to conditions: in vivo. The method, boiled down:
as §2

Data set [6] can be described thus: Plasma concentration in Crl:NU(NCr)-Foxn1 nu mouse at 40 mg/kg, ip injected via vehicle consisting 45% propylene glycol, <3 % tween-20, 20% PEG400, 20% ethanol by LC-MS analysis. The format is ADME, organism-based. As to conditions: in vivo. The gist of the method:
as §2

Data set [7] in a line: Ratio of plasma concentration in Crl:NU(NCr)-Foxn1 nu mouse at 75 to 100 mg/kg, ip injected via vehicle consisting 40.5% propylene glycol, 2.7% tween-20, 31.5% PEG400, 15.3% ethanol and 10% water measured at 6 hrs post injection to IC50 for human NCI-H460 cells. The format is ADME, organism-based. The following applies: in vivo.
Data set [8] is described as follows: Time at which plasma concentration stays above NCI-H460 IC50 in Crl:NU(NCr)-Foxn1 nu mouse xenografted with human NCI-H460 cells at 40 mg/kg, ip injected via vehicle consisting 40% propylene glycol, 20% tween-20, 20% PEG400, and 20% ethanol by LC-MS analysis. The format is ADME, organism-based. The following applies: in vivo.
The nature of data set [9]: Time at which plasma concentration stays above NCI-H460 IC50 in Crl:NU(NCr)-Foxn1 nu mouse xenografted with human NCI-H460 cells at 40 mg/kg, ip injected via vehicle consisting 40.5% propylene glycol, 2.7% tween-20, 31.5% PEG400, 15.3% ethanol and 10% water by LC-MS analysis. Format: ADME, organism-based. As to conditions: in vivo.
The nature of data set [10]: Drug uptake in tumor of human NCI-H460 cells xenografted in Crl:NU(NCr)-Foxn1 nu mouse at 40 mg/kg, ip measured at 3 hrs post injection by LC-MS analysis. Format: ADME, organism-based, Neoplasm. The following applies: in vivo. The gist of the method:
as §2

pIC50: −log10 of the molar value.

The term pIC50 denotes −log10 of the IC50, conventionally taken in molar units. Take `C=CC[C@H]1C[C@]2([C@@H](C)Cc3ccc(OC)cc3F)OCOC2=CC1=O`: the pIC50 with NCI-H460 was 7.03; in the data set on M14, 7.85. In addition, in [1], the Drug uptake entry is on record as “Active”.
Turning to `CC(=O)O[C@H]1C(=O)[C@@]2(C)[C@H]([C@H](OC(=O)c3ccccc3)[C@]3(O)C[C@H](OC(=O)[C@H](O)[C@@H](NC(=O)c4ccccc4)c4ccccc4)C(C)=C1C3(C)C)[C@]1(OC(C)=O)CO[C@@H]1C[C@@H]2O` [PACLITAXEL], the pIC50 with SF-295 is 7.25; with EKVX, 6.82; with UO-31, 6.62; in the data set with NCI/ADR-RES, less than 5.05; in the data set on HCT-15 it was 6.72; with OVCAR-4, less than 6.22. Moreover, in the data set with ACHN, the pIC50 was 7.10.
For the compound `C=CC[C@H]1C[C@]2([C@@H](C)Cc3ccc(OC)c(OC)c3)OCOC2=CC1=O`, the Ratio in data set [2] is reported as more than 6; in [3], more than 3; in data set [7] it was more than 4. In addition, the Drug uptake entry in [4] is on record as “Active”; in data set [5], “Not Active”; in data set [6], “Active”. In addition, the pIC50 in the data set with M14 is 6.96. In addition, the Time in [8] amounted to 1 h; in data set [9], 3 h.
With `C=CC[C@H]1C[C@]2([C@@H](C)Cc3cc(F)c(OC)cc3F)OCOC2=CC1=O`, the Drug uptake result in [10] was “Active”. Also, the negative-log IC50 (pIC50) with NCI-H460 was 7.23; with M14, 7.52.
Turning to `C=CC[C@H]1C[C@]2([C@@H](C)Cc3ccc(OC)cc3)OCOC2=CC1=O`, the pIC50 with NCI-H460 was 7.05; in the data set with M14 it was 7.70.
In the same order, the values of `C=CC[C@H]1C[C@]2([C@@H](C)Cc3ccc(OC)c(C#N)c3)OCOC2=CC1=O` are 6.47 and 6.74.
In the same order, the values of `C=CC[C@H]1C[C@]2([C@@H](C)Cc3ccccc3)OCOC2=CC1=O` are 5.01 and 5.29.
The like results for `C=CC[C@H]1C[C@]2([C@H](C)Cc3c(F)cc(OC)cc3F)OCOC2=CC1=O` were, in that order, 5.60 and 6.49.
In the case of `C=CC[C@H]1C[C@]2([C@@H](C)Cc3ccc(O)cc3)OCOC2=CC1=O`, the pIC50 with NCI-H460 and with M14 was less than 4.70 throughout.
Turning to `C=CC[C@H]1C[C@]2([C@H](C)Cc3ccc(OC)c(OC)c3)OCOC2=CC1=O`, the pIC50 in the data set on NCI-H460 was 6.49; with M14, 6.52.
In the same order, the values of `C=CC[C@H]1C[C@]2(C(C)Cc3ccc(OC)c(OC(C)=O)c3)OCOC2=CC1=O` (stereo partly drawn) are 6.96 and 7.80.
In the same order, the values of `C=CC[C@H]1C[C@]2(C(C)Cc3ccc(OC)c(N)c3)OCOC2=CC1=O` (stereo partly drawn) are 6.74 and 7.31.
In the same order, the values of `C=CC[C@H]1C[C@]2([C@@H](C)Cc3ccc(OC)c(F)c3)OCOC2=CC1=O` are 7.05 and 8.10.
With `C=CC[C@@H]1C[C@]2([C@@H](C)Cc3ccc(OC)c(OC)c3)OCOC2=CC1=O`, the pIC50 in the data set on NCI-H460 and in the data set with M14 was less than 5.40 each time.
For the compound `C=CC[C@H]1C[C@]2(C(C)Cc3cc(C(N)=O)c(OC)cc3F)OCOC2=CC1=O` (stereo partly drawn), the results for the pIC50 in the data set with NCI-H460 and in the data set on M14 were 6.48 and 8.40, respectively.
With `C=CC[C@H]1C[C@]2(C(C)Cc3ccc(F)cc3)OCOC2=CC1=O` (stereo partly drawn), the pIC50 in the data set with NCI-H460 and in the data set on M14 was less than 4.70 in each case.
As to `C=CC[C@@H]1C[C@]2([C@H](C)Cc3ccc(OC)c(OC)c3)OCOC2=CC1=O`, the pIC50 in the data set with NCI-H460 and in the data set on M14 was less than 5.40 throughout.

For the origin of these results see ChEMBL document CHEMBL4325827, “Bifidenone: Structure-Activity Relationship and Advanced Preclinical Candidate” (J Med Chem, 2018).
